Reference: ChEMBL document CHEMBL5046236, “Synthesis and structure-activity relationship study of new biaryl amide derivatives and their inhibitory effects against hepatitis C virus” (Eur J Med Chem, 2022)

Key:
[1] = system: Hepatitis C virus; experiment: Antiviral activity against Hepatitis C virus infected in human Huh7.5 cells assessed as inhibition of viral replication incubated for 72 hrs by qRT-PCR analysis; assay type: functional, organism-based, Hepacivirus hominis; details: Huh7.5, 72 h
[2] = system: Huh-7.5; experiment: (§1) Cytotoxicity against human Huh7.5 cells assessed as inhibition of cell growth measured after 96 hrs by MTT assay; assay type: toxicity, cell-based; details: huh-7.5, 96 h
Outline: (§2)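 Huh7.5 cells in DMEM with 10% heat-inactivated FBS, seeded at 3.0 × 10⁴ cells/cm²; after 24 h, fresh medium with compound added (DMSO stocks, eight 1:5 serial dilutions).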

[3] = Selectivity index, ratio of CC50 for cytotoxicity against human Huh7.5 cells to EC50 for antiviral activity against Hepatitis C virus infected in human Huh7.5 cells; assay type: toxicity, cell-based; details: read-out: Ratio CC50/EC50
[4] = target: DNA dC->dU-editing enzyme APOBEC-3G (Homo sapiens) (UniProt Q9HC16); experiment: Inhibition of Vif-mediated human A3G degradation in HEK-293T cells cotransfected with hA3G and Vif at 20 uM by western blot analysis relative to control; assay type: cell-based
Outline: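 293T cells cotransfected with hA3G and Vif expression vectors, then treated with compounds at 20 μM; MG132 proteasome inhibitor as positive control, DMSO-treated cells as comparator for hA3G degradation.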

[5] = Acute toxicity in ip dosed Kunming mouse assessed as lethal dose measured after 7 days; assay type: organism-based; details: in vivo, 168 h, time 7 day
Outline: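 Single intraperitoneal dose at 50, 100, 150 or 200 mg/kg, n = 6 per group. Animals watched closely for 7 days. Median lethal dose (LD₅₀) estimated from deaths across the dose groups.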

[6] = as §1; assay type: toxicity, cell-based, Huh-7.5; details: Huh7.5 cells; outline: as §2
[7] = Aqueous Solubility of compound at pH 7 measured after 10 mins by HPLC-UV analysis; assay type: physicochemical; details: buffer

Chain of DNA dC->dU-editing enzyme APOBEC-3G (Homo sapiens) (Q9HC16 whole entry): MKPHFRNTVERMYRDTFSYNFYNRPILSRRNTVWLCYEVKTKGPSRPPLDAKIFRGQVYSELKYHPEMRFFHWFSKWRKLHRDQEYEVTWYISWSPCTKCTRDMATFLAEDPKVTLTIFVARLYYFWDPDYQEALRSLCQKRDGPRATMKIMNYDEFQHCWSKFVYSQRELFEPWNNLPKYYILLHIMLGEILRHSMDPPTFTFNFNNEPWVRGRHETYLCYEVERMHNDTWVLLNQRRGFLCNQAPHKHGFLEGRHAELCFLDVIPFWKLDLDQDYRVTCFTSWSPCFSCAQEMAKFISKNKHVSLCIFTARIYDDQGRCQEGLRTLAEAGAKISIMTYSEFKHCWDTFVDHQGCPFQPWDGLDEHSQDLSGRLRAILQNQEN

Compound	EC50 [1] [µM]	CC50 [2] [µM]	selectivity ratio [3]	inhibition [4] [%]	LD50 [5] [mg/kg]	CC50 at 96 h [6] [µM]	solubility at 10 min [7] [µg/mL]
CN1CCN(Cc2ccc(NC(=O)c3ccc(OCCCCl)c(Cl)c3)cc2C(F)(F)F)CC1	0.58	4.1	7	–	–	–	–
CC(C)Oc1ccc(C(=O)Nc2ccc(CN3CCN(C)CC3)c(C(F)(F)F)c2)cc1NC(=O)C(C)Br (configuration not stated)	0.32	8.7	27	–	–	–	–
CN1CCN(Cc2ccc(NC(=O)c3ccc(OCCCl)c([N+](=O)[O-])c3)cc2C(F)(F)F)CC1	0.044	9.04	204	–	–	–	–
CCC(=O)Nc1cc(C(=O)Nn2c(C)nnc2S)ccc1OC	14.4	> 200	> 14	> 50	–	–	–
CC(C)Oc1ccc(C(=O)Nc2ccc(CN3CCN(C)CC3)c(C(F)(F)F)c2)cc1N	1.32	21.6	16	–	–	–	–
COc1ccc(C(=O)Nc2cc(OC)c(OC)c(OC)c2)cc1NC(=O)C(C)Br (configuration not stated)	2.1	15	7	–	–	–	–
CCOc1ccc(C(=O)Nc2ccc(OC)cc2)cc1NC(=O)CC	1.47	73.2	48	25	–	–	–
CCC(=O)Nc1cc(C(=O)Nc2ccc(CN3CCN(C)CC3)c(C(F)(F)F)c2)ccc1OC	1.48	35.3	24	> 50	–	–	–
CN1CCN(Cc2ccc(NC(=O)c3ccc(OCCCCl)c([N+](=O)[O-])c3)cc2C(F)(F)F)CC1	0.044	6.8	154	–	< 100	–	–
CN1CCN(Cc2ccc(NC(=O)c3ccc(OCCCCl)c(C(F)(F)F)c3)cc2C(F)(F)F)CC1	0.13	13.4	99.6	–	–	–	–
CCC(=O)Nc1cc(C(=O)Nc2ccc(N(C)C)cc2)ccc1OC(C)C	6.03	80.6	13	–	–	–	–
CN1CCN(Cc2ccc(NC(=O)c3ccc(OCCCCl)c(F)c3)cc2C(F)(F)F)CC1	0.49	8.8	18.9	–	–	–	–
COc1ccc(NC(=O)c2ccc(OCCCN3CCN(C)CC3)c(N)c2)cc1	–	–	–	< 25	–	–	–
CCC(=O)Nc1cc(C(=O)Nc2ccc(OC)cc2)ccc1OCCCN1CCN(C)CC1	13.5	126	9.4	> 50	–	–	–
CC(C)Oc1ccc(C(=O)Nc2ccc(CN3CCN(C)CC3)c(C(F)(F)F)c2)cc1[N+](=O)[O-]	0.095	3.5	39	< 25	–	–	–
CC1CCN(c2ccc(NC(=O)c3ccc(OCCCCl)c([N+](=O)[O-])c3)cn2)CC1	0.64	9.2	14.4	–	–	–	–
CN1CCN(Cc2ccc(NC(=O)c3ccc(OCCCCCCl)c([N+](=O)[O-])c3)cc2C(F)(F)F)CC1	0.06	2.14	36	–	–	–	–
COc1ccc(NC(=O)c2ccc(OCCCN(C)C)c([N+](=O)[O-])c2)cc1	8.96	126	14	< 25	–	–	–
O=C(Nc1ccc(CN2CC(C(=O)O)C2)c(C(F)(F)F)c1)c1ccc(OCCCCl)c([N+](=O)[O-])c1	4.72	> 200	> 42	–	–	–	–
CN1CCN(Cc2ccc(NC(=O)c3ccc(OCCCCl)c([N+](=O)[O-])c3)cn2)CC1	0.083	–	151	–	–	12.6	–
CCC(=O)Nc1cc(C(=O)Nc2ccc(OC)cc2)ccc1OC(C)C	1.1	113	103	< 25	–	–	–
COc1ccc(NC(=O)c2ccc(OC(C)C)c([N+](=O)[O-])c2)cc1	2.86	23.4	8	< 25	–	–	–
CCC(=O)Nc1cc(C(=O)Nc2ccc(OC)cc2)ccc1OCCCN(C)C	> 22.2	154	–	> 50	–	–	–
CN(C)C1CCN(Cc2ccc(NC(=O)c3ccc(OCCCCl)c([N+](=O)[O-])c3)cc2C(F)(F)F)C1 (configuration not stated)	0.051	5.8	113	–	–	–	–
COc1ccc(NC(=O)c2ccc3c(c2)NCCO3)cc1	> 22.2	153	–	< 25	–	–	–
CN(C)C1CN(Cc2ccc(NC(=O)c3ccc(OCCCCl)c([N+](=O)[O-])c3)cc2C(F)(F)F)C1	0.021	7.8	371	–	–	–	–
CC1CN(Cc2ccc(NC(=O)c3ccc(OCCCCl)c([N+](=O)[O-])c3)cc2C(F)(F)F)CC(C)O1 (configuration not stated)	0.174	2.3	13.3	–	–	–	–
CN1CCN(Cc2ccc(NC(=O)c3ccc(OCCCCl)c([N+](=O)[O-])c3)cc2C#N)CC1	0.65	15.5	23	–	–	–	–

Compound	EC50 [1] [µM]	CC50 [2] [µM]	selectivity ratio [3]	inhibition [4] [%]	LD50 [5] [mg/kg]	CC50 at 96 h [6] [µM]	solubility at 10 min [7] [µg/mL]
CCC(=O)Nc1cc(C(=O)Nc2ccc(CN3CCN(C)CC3)c(C(F)(F)F)c2)ccc1OCCCCl	0.22	7.87	36.3	–	–	–	–
CC(C)Oc1ccc(C(=O)Nc2ccc(N(C)C)cc2)cc1NC(=O)C(C)Br (configuration not stated)	4.34	7.9	2	–	–	–	–
CCCOc1ccc(C(=O)Nc2ccc(OC)cc2)cc1[N+](=O)[O-]	–	–	–	< 25	–	–	–
CCCOc1ccc(C(=O)Nc2ccc(OC)cc2)cc1NC(=O)CC	1.55	106	68	25	–	–	–
COc1ccc(NC(=O)c2ccc(OCCCN(C)C)c(N)c2)cc1	–	–	–	< 25	–	–	–
COc1ccc(NC(=O)c2ccc(OCCCN3CCN(C)CC3)c([N+](=O)[O-])c2)cc1	–	–	–	< 25	–	–	–
CCC[C@H](NC(=O)[C@@H]1[C@H]2CCC[C@H]2CN1C(=O)[C@@H](NC(=O)[C@@H](NC(=O)c1cnccn1)C1CCCCC1)C(C)(C)C)C(=O)C(=O)NC1CC1	–	23.7	–	–	–	–	–
CCC(=O)Nc1cc(C(=O)Nc2ccc(OC)cc2)ccc1OCCCCl	7.41	158	21	–	–	–	–
CCC(=O)Nc1cc(C(=O)Nc2ccc(OC)cc2)ccc1OC	1.3	109	84	> 50	–	–	–
CCC(=O)Nc1cc(C(=O)Nc2ccc(N3CCN(C)CC3)cc2)ccc1OC	> 22.2	> 200	–	–	–	–	–
CN1CCN(Cc2ccc(NC(=O)c3ccc(OCCCCCl)c([N+](=O)[O-])c3)cc2C(F)(F)F)CC1	0.1	3.74	37	–	–	–	–
CN(C)C1CN(Cc2ccc(NC(=O)c3ccc(OCCCl)c([N+](=O)[O-])c3)cc2C(F)(F)F)C1.Cl	–	–	–	–	–	–	7800
CC(C)Oc1ccc(C(=O)Nc2ccc(N(C)C)cc2)cc1N	7.41	72.1	10	–	–	–	–
CCC(=O)Nc1cc(C(=O)Nc2ccc(N(C)C)cc2)ccc1OC	2.56	171	66	< 25	–	–	–
CC(C)Oc1ccc(C(=O)Nc2ccc(N(C)C)cc2)cc1[N+](=O)[O-]	3.1	50	16	–	–	–	–
CN1CCN(Cc2ccc(NC(=O)c3ccc(OCCCCl)c(S(N)(=O)=O)c3)cc2C(F)(F)F)CC1	1.14	5.47	6.2	–	–	–	–
O=C(Nc1ccc(CN2CCOCC2)c(C(F)(F)F)c1)c1ccc(OCCCCl)c([N+](=O)[O-])c1	0.315	6.1	19.3	–	–	–	–
COc1ccc(NC(=O)c2ccc(OCCCCl)c([N+](=O)[O-])c2)cc1	2.39	39.7	17	< 25	–	–	–
COc1ccc(C(=O)Nc2ccc(N(C)C)cc2)cc1[N+](=O)[O-]	4.07	88.2	22	> 50	–	–	–
COc1ccc(NC(=O)c2ccc3c(c2)NC(=O)CO3)cc1	7.46	77.3	10	25	–	–	–
CN1CCN(Cc2ccc(NC(=O)c3ccc(OCCCCl)c(N)c3)cc2C(F)(F)F)CC1	1.18	12.9	10.9	–	–	–	–
CCC(=O)Nc1cc(C(=O)Nc2ccc(CN3CCN(C)CC3)cc2)ccc1OC	> 22.2	> 200	–	25	–	–	–
CCC(=O)Nc1cc(C(=O)Nc2ccc(CN3CCN(C)CC3)c(C(F)(F)F)c2)ccc1OC(C)C	0.3	15.3	51	–	–	–	–
CCC(=O)Nc1cc(C(=O)Nc2ccc(-c3cc4ccccc4[nH]3)cc2)ccc1OC	7.41	65.6	9	> 50	–	–	–
CN(C)C1CCN(Cc2ccc(NC(=O)c3ccc(OCCCCl)c([N+](=O)[O-])c3)cc2C(F)(F)F)CC1	0.38	5.5	14	–	–	–	–
COc1ccc2c(O[C@@H]3C[C@H]4C(=O)N[C@]5(C(=O)NS(=O)(=O)C6CC6)CC5/C=C\CCCCN(C)C(=O)[C@@H]4C3)cc(-c3nc(C(C)C)cs3)nc2c1C (single isomer, unassigned)	0.008	38	4760	–	–	–	–
CCC(=O)Nc1cc(C(=O)Nc2ccc(OC)cc2)ccc1OCCCN1CCOCC1	> 22.2	49.2	–	–	–	–	–
